Laboratory results as given in article PMC3217223 (Bioorganic & Medicinal Chemistry, 2009).
Structures can show the parent of a compound that is named as a salt.

Assays:
NMDA receptors = type: cell-based; details: for NMDA receptor antagonism (in words): cerebellar granule neurons, glutamate or NMDA 100 μM + glycine 10 μM
[1] = test system: bloodstream form T. brucei (strain 427); assay: T. brucei culturing and drug test; type: cell-based, Trypanosoma brucei; details: for Trypanocidal activity (in words): at concentrations up to 5 mg mL^−1; for Trypanocidal properties (in words): bloodstream form T. brucei
Method in brief: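 Parasites were kept at 37 °C in modified Iscove's medium (pH 7.4) and grown for 48 h with a range of test compound concentrations. Cell density at each concentration was counted by hemocytometer and expressed as percent of untreated control growth. Concentrations giving 50% and 90% growth inhibition (IC₅₀, IC₉₀) were determined. Run in triplicate.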

[2] = test system: herpes simplex virus type 1; type: cell-based; details: microscopy and MTS assay
[3] = test system: herpes simplex virus type 2; type: cell-based; details: microscopy and MTS assay
vaccinia virus = type: cell-based
feline coronavirus = type: cell-based; details: microscopy and MTS assay
parainfluenza-3 virus = type: cell-based; details: microscopy and MTS assay
[4] = test system: respiratory syncytial virus; type: cell-based; details: microscopy and MTS assay
[5] = test system: vesicular stomatitis virus; type: cell-based
sindbis virus = type: cell-based; details: microscopy and MTS assay
Punta Toro virus = type: cell-based; details: microscopy and MTS assay
Coxsackievirus B4 = type: cell-based; details: microscopy and MTS assay
Reovirus-1 = type: cell-based; details: microscopy and MTS assay
influenza virus A/H1N1 = type: cell-based, influenza virus A/Puerto Rico/8/34 (H1N1); details: influenza virus A/H1N1 (A/Puerto Rico/8/34); microscopy and MTS assay
influenza virus A/H3N2 = type: cell-based, influenza virus A/Hong Kong/7/87 (H3N2); details: influenza virus A/H3N2 (A/Hong Kong/7/87); microscopy and MTS assay
influenza virus B = type: cell-based, influenza virus B/Hong Kong/5/72; details: influenza virus B (B/Hong Kong/5/72); microscopy and MTS assay

| Compound | NMDA receptor antagonism (in words) (NMDA receptors) | Trypanocidal activity (in words) [1] | Antiviral activity [2] | Antiviral activity [3] | Antiviral activity (vaccinia virus) | Antiviral activity (feline coronavirus) | Antiviral activity (parainfluenza-3 virus) | Antiviral activity [4] | Antiviral activity [5] | Antiviral activity (sindbis virus) | Antiviral activity (Punta Toro virus) | Antiviral activity (Coxsackievirus B4) | Antiviral activity (Reovirus-1) | Antiviral activity (influenza virus A/H1N1) | Antiviral activity (influenza virus A/H3N2) | Antiviral activity (influenza virus B) | other results |
| --- | --- | --- | --- | --- | --- | --- | --- | --- | --- | --- | --- | --- | --- | --- | --- | --- | --- |
| c1ccc(CNC23CC4CC(CC(C4)O2)C3)cc1 [Compound 2a, N-Benzyl(2-oxaadamant-1-yl)amine hydrochloride] | inactive | no activity | None of the tested compounds displayed activity | None of the tested compounds displayed activity | None of the tested compounds displayed activity | None of the tested compounds displayed activity | None of the tested compounds displayed activity | None of the tested compounds displayed activity | None of the tested compounds displayed activity | None of the tested compounds displayed activity | None of the tested compounds displayed activity | None of the tested compounds displayed activity | None of the tested compounds displayed activity | none of the compounds was found to be active | none of the compounds was found to be active | none of the compounds was found to be active | – |
| c1ccc(CCNC23CC4CC(CC(C4)O2)C3)cc1 [Compound 2b, N-(2-Phenylethyl)(2-oxaadamant-1-yl)amine hydrochloride] | – | no activity | – | – | – | – | – | – | – | – | – | – | – | – | – | – | – |
| CN(Cc1ccccc1)C12CC3CC(CC(C3)O1)C2 [Compound 3a, N-Benzyl-N-methyl(2-oxaadamant-1-yl)amine] | inactive | no activity | – | – | – | – | – | – | – | – | – | – | – | – | – | – | – |
| CN(CCc1ccccc1)C12CC3CC(CC(C3)O1)C2 [Compound 3b, N-Methyl-N-(2-phenylethyl)(2-oxaadamant-1-yl)amine hydrochloride] | – | no activity | – | – | – | – | – | – | – | – | – | – | – | – | – | – | – |
| CNC12CC3CC(CC(C3)O1)C2 [Compound 4, N-Methyl(2-oxaadamant-1-yl)amine hydrochloride] | inactive | no activity | None of the tested compounds displayed activity | None of the tested compounds displayed activity | None of the tested compounds displayed activity | None of the tested compounds displayed activity | None of the tested compounds displayed activity | None of the tested compounds displayed activity | None of the tested compounds displayed activity | None of the tested compounds displayed activity | None of the tested compounds displayed activity | None of the tested compounds displayed activity | None of the tested compounds displayed activity | none of the compounds was found to be active | none of the compounds was found to be active | none of the compounds was found to be active | – |
| c1ccc(CN(Cc2ccccc2)C23CC4CC(CC(C4)O2)C3)cc1 [Compound 8, N,N-Dibenzyl(2-oxaadamant-1-yl)amine] | inactive | no activity | – | – | – | – | – | – | – | – | – | – | – | – | – | – | – |
| CC12CC3CC(C1)CC(N)(C3)O2 [Compound 10a, (3-Methyl-2-oxaadamant-1-yl)amine hydrochloride] | inactive | – | – | – | – | – | – | – | – | – | – | – | – | – | – | – | – |
| NC12CC3CC(C1)CC(c1ccccc1)(C3)O2 [Compound 10c, (3-Phenyl-2-oxaadamant-1-yl)amine hydrochloride] | only a weak NMDA receptor antagonist | – | None of the tested compounds displayed activity | None of the tested compounds displayed activity | None of the tested compounds displayed activity | None of the tested compounds displayed activity | None of the tested compounds displayed activity | None of the tested compounds displayed activity | None of the tested compounds displayed activity | None of the tested compounds displayed activity | None of the tested compounds displayed activity | None of the tested compounds displayed activity | None of the tested compounds displayed activity | none of the compounds was found to be active | none of the compounds was found to be active | none of the compounds was found to be active | – |
| NC12CC3CC(C1)CC(C1CCCCC1)(C3)O2 [Compound 10d, (3-cyclohexyl-2-oxaadamant-1-yl)amine hydrochloride] | – | – | None of the tested compounds displayed activity | None of the tested compounds displayed activity | None of the tested compounds displayed activity | None of the tested compounds displayed activity | None of the tested compounds displayed activity | None of the tested compounds displayed activity | None of the tested compounds displayed activity | None of the tested compounds displayed activity | None of the tested compounds displayed activity | None of the tested compounds displayed activity | None of the tested compounds displayed activity | none of the compounds was found to be active | none of the compounds was found to be active | none of the compounds was found to be active | – |
| CN(C)C12CC3CC(CC(C)(C3)O1)C2 [Compound 11a, N,N-Dimethyl(3-methyl-2-oxaadamant-1-yl)amine hydrochloride] | inactive | – | – | – | – | – | – | – | – | – | – | – | – | – | – | – | Trypanocidal activity relative to amantadine ([1]; compared with amantadine): at least 30 times; Trypanocidal activity relative to rimantadine ([1]; compared with rimantadine): approximately twice |
| CCN(CC)C12CC3CC(CC(CC)(C3)O1)C2 [Compound 12, N,N-Diethyl(3-ethyl-2-oxaadamant-1-yl)amine hydrochloride] | – | – | – | – | – | – | – | – | – | – | – | – | – | – | – | – | Potency as NMDA receptor antagonist relative to amantadine (NMDA receptors; compared with amantadine): seven times more potent than amantadine; Potency as NMDA receptor antagonist relative to memantine (NMDA receptors; compared with memantine): ten times less potent than memantine |
| CCC12CC3CC(C1)CC(NCc1ccccc1)(C3)O2 [Compound 13, N-Benzyl(3-ethyl-2-oxaadamant-1-yl)amine hydrochloride] | – | – | – | – | – | – | – | – | – | – | – | – | – | – | – | – | Trypanocidal properties (in words) [1]: no significant trypanocidal properties |
| CCC12CC3CC(C1)CC(NC)(C3)O2 [Compound 15, N-Methyl(3-ethyl-2-oxaadamant-1-yl)amine hydrochloride] | – | – | None of the tested compounds displayed activity | None of the tested compounds displayed activity | None of the tested compounds displayed activity | None of the tested compounds displayed activity | None of the tested compounds displayed activity | None of the tested compounds displayed activity | None of the tested compounds displayed activity | None of the tested compounds displayed activity | None of the tested compounds displayed activity | None of the tested compounds displayed activity | None of the tested compounds displayed activity | none of the compounds was found to be active | none of the compounds was found to be active | none of the compounds was found to be active | Trypanocidal properties (in words) [1]: no significant trypanocidal properties |
